# Experimental data taken from publication PMC10213863 (Cell Reports Medicine, 2023).
# Experiments:
# NZB/W F1 mice [1] = test: NZB/W F1 model repeated at a different site, therapeutic twice-daily oral dosing; type: in vivo, mouse
# Summary of the method: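 This repeat NZB/W F1 study had three differences. Mice were included at dipstick proteinuria score 2 (0.3–1 mg/mL), proteinuria was scored by dipstick, and test compound was given orally b.i.d. rather than in food. Kidney IgM and IgG deposits were quantified as positively stained area over total section area on ten sections per mouse, then averaged.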
# NZB/W F1 mice [2] = test: Mouse NZB/W F1 model of lupus, MHV370 in food; type: in vivo
# Summary of the method: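 NZB/W F1 mice entered at 23 weeks and were randomized into groups of 14 (mean proteinuria 0.1–0.5 mg/mL). They were dosed with test compound in food. Weight was recorded twice weekly; proteinuria weekly by quantitative protein assay (BSA standard). Serum IgG autoantibodies were measured by ELISA at 1:100 or 1:300, with DWEYS peptide for NMDAR, HRP anti-IgG (1:10′000) and TMB. Kidney IgG was stained by IHC; positive/total area was averaged over ten sections per mouse.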
# TLR4 = TLR4 (Mus musculus, UniProt Q9QUK6); test: Murine whole blood assay, TLR4 activation; type: cell-based; conditions: up to 10 μM, data not shown, n = 4
# Sequence of TLR4 (Q9QUK6 26-835): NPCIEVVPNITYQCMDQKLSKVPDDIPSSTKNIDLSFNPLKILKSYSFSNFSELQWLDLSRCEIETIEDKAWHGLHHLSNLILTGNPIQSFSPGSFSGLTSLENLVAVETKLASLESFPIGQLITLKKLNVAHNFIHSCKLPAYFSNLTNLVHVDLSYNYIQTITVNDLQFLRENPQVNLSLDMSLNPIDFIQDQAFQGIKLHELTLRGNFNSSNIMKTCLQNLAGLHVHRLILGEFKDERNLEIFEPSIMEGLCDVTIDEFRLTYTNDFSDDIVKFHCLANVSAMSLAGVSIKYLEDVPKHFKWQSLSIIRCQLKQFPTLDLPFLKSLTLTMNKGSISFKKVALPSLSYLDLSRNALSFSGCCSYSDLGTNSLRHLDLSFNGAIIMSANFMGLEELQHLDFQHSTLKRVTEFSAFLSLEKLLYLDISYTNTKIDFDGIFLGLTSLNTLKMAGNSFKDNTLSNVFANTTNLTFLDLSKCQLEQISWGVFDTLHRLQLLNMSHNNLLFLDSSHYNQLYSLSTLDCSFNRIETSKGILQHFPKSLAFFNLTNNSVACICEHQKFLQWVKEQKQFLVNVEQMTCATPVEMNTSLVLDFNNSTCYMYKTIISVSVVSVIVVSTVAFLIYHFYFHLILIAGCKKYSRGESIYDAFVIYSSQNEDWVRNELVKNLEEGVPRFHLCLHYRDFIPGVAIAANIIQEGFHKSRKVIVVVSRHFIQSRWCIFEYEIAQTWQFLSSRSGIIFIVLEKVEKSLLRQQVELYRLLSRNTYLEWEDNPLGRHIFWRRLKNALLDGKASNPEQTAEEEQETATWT
# Sequence of TLR4 (Q9JHF9 19-160 partner): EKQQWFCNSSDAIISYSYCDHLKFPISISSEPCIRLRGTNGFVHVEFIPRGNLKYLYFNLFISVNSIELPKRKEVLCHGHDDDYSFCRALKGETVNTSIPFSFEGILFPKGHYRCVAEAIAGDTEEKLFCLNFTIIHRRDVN
# Summary of the method: (§1)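 Fresh human blood or 129/Sv mouse blood was taken into citrate and diluted 1:1 with RPMI1640. It was pre-incubated 30 min at 37°C, 5% CO2 with increasing concentrations of test compound or 0.25% v/v DMSO (final). Blood was then stimulated with TLR agonists at doses from earlier work, or with R848 (3 μM), and cytokines were quantified. Viability was checked by ATPlite luminescence.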
# B cell receptor = test: B cell receptor-mediated activation in human blood; type: cell-based; conditions: up to 16 μM; n = 2, data not shown
# Summary of the method: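 Heparinized human blood was given a 3-fold serial dilution of test compound, top 16 μM, for 1.5 h at 37°C. B cells were then activated with 50 μg/mL anti-human IgM for 20 min at 37°C. Samples were lysed/fixed and permeabilized, then stained for pAkt([…]) and CD20. Readout was by flow cytometry.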
# TLR7 [3] = target: T1, TLR7 (Mus musculus, UniProt P58681); test: Chronic TLR7 activation in vivo assay; conditions: 129/Sv mice; R848 plus MHV370 vs R848 plus vehicle
# T1 sequence (P58681 27-1050): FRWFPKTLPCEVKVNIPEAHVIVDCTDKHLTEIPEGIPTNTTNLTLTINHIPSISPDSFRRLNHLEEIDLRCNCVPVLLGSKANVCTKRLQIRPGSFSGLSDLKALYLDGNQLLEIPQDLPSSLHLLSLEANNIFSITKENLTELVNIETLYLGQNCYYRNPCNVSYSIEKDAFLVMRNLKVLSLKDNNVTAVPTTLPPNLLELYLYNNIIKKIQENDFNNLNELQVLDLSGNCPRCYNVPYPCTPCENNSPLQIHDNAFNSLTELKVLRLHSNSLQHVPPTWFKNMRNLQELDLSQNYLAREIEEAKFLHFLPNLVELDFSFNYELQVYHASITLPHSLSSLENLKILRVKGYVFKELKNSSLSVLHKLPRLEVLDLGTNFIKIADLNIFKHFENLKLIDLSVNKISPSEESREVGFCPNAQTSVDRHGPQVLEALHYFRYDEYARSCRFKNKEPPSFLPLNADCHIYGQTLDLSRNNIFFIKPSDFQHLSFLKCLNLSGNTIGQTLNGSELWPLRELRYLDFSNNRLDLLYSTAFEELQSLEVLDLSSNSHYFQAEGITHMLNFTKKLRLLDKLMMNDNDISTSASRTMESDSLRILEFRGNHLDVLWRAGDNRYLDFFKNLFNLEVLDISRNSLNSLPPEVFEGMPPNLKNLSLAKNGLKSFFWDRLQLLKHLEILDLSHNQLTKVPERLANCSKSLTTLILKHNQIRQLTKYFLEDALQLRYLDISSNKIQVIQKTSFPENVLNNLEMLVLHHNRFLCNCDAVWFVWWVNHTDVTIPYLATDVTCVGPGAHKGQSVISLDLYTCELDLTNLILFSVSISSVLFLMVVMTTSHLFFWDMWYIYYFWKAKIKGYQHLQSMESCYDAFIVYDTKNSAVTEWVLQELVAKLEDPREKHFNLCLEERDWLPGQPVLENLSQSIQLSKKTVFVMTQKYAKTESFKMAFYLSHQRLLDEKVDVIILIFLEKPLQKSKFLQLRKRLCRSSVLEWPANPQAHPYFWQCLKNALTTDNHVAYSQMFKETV
# Summary of the method: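 129/Sv mice (5 per group) received R848 i.p. at 2.5 mg/kg daily for 14 days. From day 7, groups were dosed orally b.i.d. with test compound at 15 mg/kg or with vehicle. Naive mice served as reference. Blood RNA-seq counts were filtered (≥10 counts per million in ≥4 samples) and TMM-normalized in edgeR. Differential expression was analysed with limma.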
# murine TLR7 = murine TLR7 (Mus musculus, UniProt P58681); test: Murine whole blood assay, ssRNA-induced IFN-α and TNF; type: cell-based
# Summary of the method: as §1
# [4] = system: human PBMCs, monocytes, neutrophils, human blood; test: Cell viability in profiling assays; type: cell-based; conditions: human primary cells; concentrations of up to 10 μM
# Summary of the method: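 Toxicity counter-screens were run within each primary-cell assay across the test-compound dose range. PBMCs, isolated monocytes and neutrophils were read by CellTiter-Glo. Diluted whole blood was read by ATPlite luminescence.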
# TLR7 [5] = target: T1, TLR7; test: Ex vivo PD marker CD69 on B cells vs MHV370 blood exposure in NZB/W F1 mice
# Summary of the method: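 NZB/W F1 mice were dosed with test compound in food. Anticoagulated whole blood was diluted 1:1 in RPMI1640 and stimulated with 0.07 μg/mL R848 or medium at 37°C, 5% CO2. CD69 MFI on CD19+ B cells was read by flow cytometry. Drug concentration in whole blood was measured by LC-MS/MS.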
# [6] = MHV370 blood exposure during food dosing of NZB/W F1 mice; type: in vivo, mouse
# Summary of the method: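 NZB/W F1 mice were fed diet containing test compound at 0.01% or 0.1%, with fresh food every two weeks. Daily food intake per mouse was calculated per cage. Whole-blood drug concentrations were measured by LC-MS/MS.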
# [7] = therapeutic b.i.d. p.o. after robust proteinuria
# [8] = 0.1% MHV370 in food, kidney histology
# [9] = MHV370-laced food, at termination
structure (smiles),measurement,setting,value
"Cc1cc(N2CCc3c(c(C)nn3CC34CCC(NC(=O)[C@@H]5COCCN5)(CC3)CC4)C2)c2cnn(C)c2n1 [MHV370, (S)-N-(4-((5-(1,6-dimethyl-1H-pyrazolo[3,4-b]pyridin-4-yl)-3-methyl-4,5,6,7-tetrahydro-1H-pyrazolo[4,3-c]pyridin-1-yl)methyl)bicyclo[2.2.2]octan-1-yl)morpholine-3-carboxamide]",IgM and IgG deposition in kidneys (histology),NZB/W F1 mice [1]; therapeutic b.i.d. p.o.,substantially reduced
same,proteinuria (dipstick score),NZB/W F1 mice [1]; [7],reduced proteinuria
same,survival,NZB/W F1 mice [1]; [7],increased survival
same,inhibition of proteinuria at low dose,NZB/W F1 mice [2]; 0.01% MHV370 in food,already achieved
same,IgG deposits in the glomeruli,NZB/W F1 mice [2]; [8],reduced
same,glomerulopathy,NZB/W F1 mice [2]; [8],reduced
same,infiltration of kidneys with CD45R+ B cells,NZB/W F1 mice [2]; [8],reduced
same,infiltration of kidneys with CD138+ plasma cells,NZB/W F1 mice [2]; [8],reduced
same,proteinuria,NZB/W F1 mice [2]; MHV370-laced food,effectively prevented
same,blood urea nitrogen (BUN),NZB/W F1 mice [2]; [9],moderately reduced
same,serum levels of CXCL13,NZB/W F1 mice [2]; [9],significantly reduced
same,IgG autoantibody levels against NMDAR,NZB/W F1 mice [2]; serum at termination,reduced
same,IgG autoantibody levels against Smith (Sm),NZB/W F1 mice [2]; serum at termination,reduced
same,IgG autoantibody levels against ribosomal P (RiboP),NZB/W F1 mice [2]; serum at termination,reduced
same,serum antibodies against double-stranded DNA (dsDNA),NZB/W F1 mice [2]; serum at termination,not reduced
same,serum antibodies against histones,NZB/W F1 mice [2]; serum at termination,not reduced
same,functional inhibition of TLR4,TLR4,did not show functional inhibition
same,activation of B cell responses via the B cell receptor,B cell receptor,unaffected
same,"inflammatory pathways (ISGs, TLR and TNF pathways), gene set enrichment in blood",TLR7 [3],all downregulated
same,IC50,"murine TLR7; IC50, TLR7 (ssRNA-IFN-α), mouse blood, mean ± SEM (n)",58 ± 10 nM
same,potency on mouse whole blood relative to human whole blood (fold lower),murine TLR7; mouse vs human whole blood,about 10 fold
same,cell toxicity,[4],did not lead to cell toxicity
same,IC50,TLR7 [5],35 nM
same,exposure level in blood,[6]; 0.01% MHV370 in food,55 nM
same,exposure level in blood,[6]; 0.1% MHV370 in food,1424 nM
